Values after ≈ are worked out from the molar mass of the structure shown.
Key:
Cryptococcus neoformans = experiment: Antifungal activity against Cryptococcus neoformans ATCC 90113; assay type: functional, organism-based
[1] = Inhibition of Saccharomyces cerevisiae fatty acid synthase
Procedure, shortened: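 Yeast FAS semipurified by 50% ammonium sulfate precipitation of lysate (pH 6.6 phosphate, EDTA, DTT, protease inhibitors), dialyzed, and diluted to 250 mOD/min/mL. Samples preincubated with enzyme 30 min at room temperature, then mixed 1:1 with mix of 1 mM malonyl CoA and NADPH, 40 µM acetyl CoA, and 2 mM DTT. A340 read kinetically; rate over initial 2 min. IC50 from dose-response curves.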

Candida albicans = experiment: Antifungal activity against Candida albicans ATCC 90028; assay type: functional, organism-based

Row | IC50 (Cryptococcus neoformans) | IC50 [1] | IC50 (Candida albicans) | Structure (SMILES)
1 | > 50 µg/mL | > 50 µg/mL | > 50 µg/mL | Cc1c(-c2ccccc2)oc2c(C(=O)O)cccc2c1=O
2 | > 50 µg/mL | 49 µg/mL (≈ 86.5 µM) | > 50 µg/mL | COc1ccc(-c2cc(=O)c3c(O)cc(O)cc3o2)cc1-c1c(OC)cc(O)c2c(=O)cc(-c3ccc(O)cc3)oc12
3 | > 50 µg/mL | 50 µg/mL (≈ 185 µM) | > 50 µg/mL | O=c1c(-c2ccc(O)cc2)coc2cc(O)c(O)cc12
4 | > 50 µg/mL | > 50 µg/mL | > 50 µg/mL | O=c1cc(-c2ccc(Cl)cc2)oc2ccc(Br)cc12
5 | 50 µg/mL (≈ 147 µM) | 46 µg/mL (≈ 135 µM) | 20 µg/mL (≈ 58.8 µM) | C=C(C)C(O)Cc1c(O)ccc(C(=O)/C=C/c2ccc(O)cc2)c1O (centres undefined)
6 | > 50 µg/mL | 2.3 µg/mL (≈ 7.71 µM) | > 50 µg/mL | O=Cc1cc(-c2coc3cc(O)cc(O)c3c2=O)ccc1O
7 | > 50 µg/mL | > 50 µg/mL | > 50 µg/mL | Cc1ccc2oc(-c3ccc(Cl)cc3)cc(=O)c2c1
8 | > 50 µg/mL | > 50 µg/mL | > 50 µg/mL | O=c1cc(-c2ccc(Cl)cc2)oc2c(Br)cc(Br)cc12
9 | > 50 µg/mL | > 50 µg/mL | > 50 µg/mL | O=C1c2c(O)cc(O)cc2OC(c2ccc(O)cc2O)C1O (centres undefined)
10 | > 50 µg/mL | > 50 µg/mL | > 50 µg/mL | COc1cc(O)c(C(=O)CCc2ccccc2)c(O)c1
11 | > 50 µg/mL | > 50 µg/mL | > 50 µg/mL | C=C(C)C(O)Cc1cc(-c2coc3cc(O)cc(O)c3c2=O)ccc1O (centres undefined)
12 | > 50 µg/mL | 30 µg/mL (≈ 53.9 µM) | > 50 µg/mL | O=C1c2c(O)cc(O)cc2OC(c2ccc(O)cc2)C1c1c(O)cc(O)c2c(=O)cc(-c3ccc(O)c(O)c3)oc12 (centres undefined)
13 | > 50 µg/mL | > 50 µg/mL | > 50 µg/mL | Oc1cc(O)c2c(c1)O[C@H](c1ccc(O)c(O)c1)[C@H](O)C2 [(-)-EPICATECHIN]
14 | > 50 µg/mL | > 50 µg/mL | > 50 µg/mL | CC1(C)C=Cc2c(cc3occ(-c4ccc(O)cc4)c(=O)c3c2O)O1 [ALPINUMISOFLAVONE]
15 | > 50 µg/mL | 7 µg/mL (≈ 13 µM) | > 50 µg/mL | O=c1cc(-c2ccc(O)c(-c3c(O)cc(O)c4c(=O)cc(-c5ccc(O)cc5)oc34)c2)oc2cc(O)cc(O)c12 [AMENTOFLAVONE]
16 | 20 µg/mL (≈ 74 µM) | 37.5 µg/mL (≈ 139 µM) | > 50 µg/mL | O=c1cc(-c2ccc(O)cc2)oc2cc(O)cc(O)c12 [APIGENIN]
17 | > 50 µg/mL | > 50 µg/mL | > 50 µg/mL | COc1cc(O)c(C(=O)CCc2ccc(O)cc2)c(O)c1 [ASEBOGENIN]
18 | > 50 µg/mL | 25 µg/mL (≈ 92.5 µM) | 6 µg/mL (≈ 22.2 µM) | O=c1cc(-c2ccccc2)oc2cc(O)c(O)c(O)c12 [BAICALEIN]
19 | > 50 µg/mL | > 50 µg/mL | > 50 µg/mL | COc1ccc(-c2coc3cc(O)cc(O)c3c2=O)cc1 [BIOCHANIN]
20 | > 50 µg/mL | > 50 µg/mL | > 50 µg/mL | O=c1c(O)c(-c2ccc(O)c(O)c2)oc2cc(O)ccc12 [FISETIN]

More lines, now with the values behind:

Row | Structure (SMILES) | IC50 (Cryptococcus neoformans) | IC50 [1] | IC50 (Candida albicans)
21 | CC1(C)CC[C@]2(C(=O)O)CC[C@]3(C)C(=CC[C@@H]4[C@@]5(C)C[C@@H](O)[C@H](O)[C@@](C)(COC(=O)c6cc(O)c(O)c(O)c6)[C@@H]5[C@H](O)C[C@]43C)[C@@H]2C1 | > 50 µg/mL | > 50 µg/mL | > 50 µg/mL
22 | O=c1cc(-c2ccccc2)oc2c(Br)cc(Br)cc12 | > 50 µg/mL | > 50 µg/mL | > 50 µg/mL
23 | COc1cc2c(=O)oc3c(OC)c(O[C@@H]4O[C@H](CO)[C@@H](O)[C@H](O)[C@H]4O)cc4c(=O)oc(c1OC)c2c34 | > 50 µg/mL | > 50 µg/mL | > 50 µg/mL
24 | Cc1cc2oc(-c3ccccc3)cc(=O)c2cc1Cl | > 50 µg/mL | > 50 µg/mL | > 50 µg/mL
25 | O=C1c2c(O)cc(O)c(C3C(=O)c4c(O)cc(O)cc4OC3c3ccc(O)cc3)c2OC(c2ccc(O)c(O)c2)C1O (centres undefined) | > 50 µg/mL | 23 µg/mL (≈ 40 µM) | > 50 µg/mL
26 | O=C1c2c(O)cc(O)cc2OC1(O)Cc1cc(O)c(O)c(O)c1 (centres undefined) [AMARANOL A] | > 50 µg/mL | > 50 µg/mL | > 50 µg/mL
27 | COc1c(O)cc(CC2(O)Oc3cc(O)cc(O)c3C2=O)cc1O (centres undefined) [AMARONOL B] | > 50 µg/mL | > 50 µg/mL | > 50 µg/mL
28 | CC1(C)CC[C@]2(C(=O)O)CC[C@]3(C)C(=CC[C@@H]4[C@@]5(C)C[C@@H](O)[C@H](O)[C@@](C)(CO)[C@@H]5CC[C@]43C)[C@@H]2C1 [ARJUNOLIC ACID] | 20 µg/mL (≈ 40.9 µM) | 27.5 µg/mL (≈ 56.3 µM) | > 50 µg/mL
29 | COc1cc2oc(-c3ccccc3)cc(=O)c2c(OC)c1OC [BAICALEIN TRIMETHYL ETHER] | > 50 µg/mL | > 50 µg/mL | > 50 µg/mL
30 | O=C(O)[C@H]1O[C@@H](Oc2cc3oc(-c4ccccc4)cc(=O)c3c(O)c2O)[C@H](O)[C@@H](O)[C@@H]1O [BAICALIN] | > 50 µg/mL | > 50 µg/mL | > 50 µg/mL
31 | C=C(C)[C@@H]1CC[C@]2(C(=O)O)CC[C@]3(C)[C@H](CC[C@@H]4[C@@]5(C)CC[C@H](O)C(C)(C)[C@@H]5CC[C@]43C)[C@@H]12 [BETULINIC ACID] | > 50 µg/mL | > 50 µg/mL | > 50 µg/mL
32 | C/C=C/C/C=C/CCC(=O)[C@H]1O[C@H]1C(N)=O [CERULENIN] | 0.15 µg/mL (≈ 0.672 µM) | 0.15 µg/mL (≈ 0.672 µM) | 0.4 µg/mL (≈ 1.79 µM)
33 | O=C(O)C[C@@H]1C(=O)O[C@H]2[C@@H]3OC(=O)c4cc(O)c(O)c(O)c4-c4c(cc(O)c(O)c4O)C(=O)OC[C@H]2O[C@@H](OC(=O)c2cc(O)c(O)c(O)c2)[C@@H]3OC(=O)c2cc(O)c(O)c3c2[C@H]1[C@H](O)C(=O)O3 [CHEBULAGIC ACID] | > 50 µg/mL | > 50 µg/mL | > 50 µg/mL
34 | O=C(O)C[C@H]1C(=O)O[C@H]2[C@H](OC(=O)c3cc(O)c(O)c(O)c3)[C@@H](OC(=O)c3cc(O)c(O)c4c3[C@H]1[C@H](O)C(=O)O4)[C@H](OC(=O)c1cc(O)c(O)c(O)c1)O[C@@H]2COC(=O)c1cc(O)c(O)c(O)c1 [CHEBULINIC ACID] | > 50 µg/mL | > 50 µg/mL | > 50 µg/mL
35 | CC1(C)CC[C@]2(C(=O)O[C@@H]3O[C@H](CO)[C@@H](O)[C@H](O)[C@H]3O)CC[C@]3(C)C(=CC[C@@H]4[C@@]5(C)C[C@@H](O)[C@H](O)[C@@](C)(CO)[C@@H]5[C@H](O)C[C@]43C)[C@@H]2C1 [CHEBULOSIDE II] | > 50 µg/mL | > 50 µg/mL | > 50 µg/mL
36 | O=c1oc2c(O)c(O)cc3c(=O)oc4c(O)c(O)cc1c4c23 [ELLAGIC ACID] | 5.5 µg/mL (≈ 18.2 µM) | 20 µg/mL (≈ 66.2 µM) | > 50 µg/mL
37 | C[C@@H]1O[C@@H](Oc2cc3c(=O)oc4c(O)c(O)cc5c(=O)oc(c2O)c3c45)[C@H](O)[C@H](O)[C@H]1O [ESCHWEILENOL C] | > 50 µg/mL | 7.5 µg/mL (≈ 16.7 µM) | > 50 µg/mL
38 | O=C1CC(c2ccccc2)Oc2ccccc21 (centres undefined) [FLAVANONE] | > 50 µg/mL | > 50 µg/mL | > 50 µg/mL

— ChEMBL document CHEMBL1150169, “Fatty acid synthase inhibitors from plants: isolation, structure elucidation, and SAR studies” (J Nat Prod, 2002)
